Data set [1] relates to Mus musculus. Kind of data set: Inhibition of […] induced TNF-alpha release in mice upon oral administration. The class given is functional.
Data set [2] addresses Mitogen-activated protein kinase 14 (Mus musculus, UniProt P47811). Kind of data set: Inhibition of murine His-Mitogen-activated protein kinase p38 alpha phosphorylation.
Data set [3] concerns Rattus norvegicus. Kind of data set: Percent swelling of joints in rats immunized with Mycobacterium tuberculosis was determined on day 20 after 25 mg/kg peroral administration. The class given is functional. The settings on record: route oral. Summed up:
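Female Wistar rats immunized with Mycobacterium tuberculosis at day 0 (adjuvant-induced arthritis); oral dosing 25 mg/kg twice daily from day 14 to 20; joint swelling measured on day 20, expressed as % inhibition of swelling.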

For data set [4], the system named is Mus musculus. The experiment in a line: Dose required to inhibit […] induced TNF-alpha release in mice upon oral administration. Format: functional.
Another data set concerns the target T1, Cytochrome P450 1A2 (Homo sapiens, UniProt P05177).
T1 sequence (P05177 whole entry): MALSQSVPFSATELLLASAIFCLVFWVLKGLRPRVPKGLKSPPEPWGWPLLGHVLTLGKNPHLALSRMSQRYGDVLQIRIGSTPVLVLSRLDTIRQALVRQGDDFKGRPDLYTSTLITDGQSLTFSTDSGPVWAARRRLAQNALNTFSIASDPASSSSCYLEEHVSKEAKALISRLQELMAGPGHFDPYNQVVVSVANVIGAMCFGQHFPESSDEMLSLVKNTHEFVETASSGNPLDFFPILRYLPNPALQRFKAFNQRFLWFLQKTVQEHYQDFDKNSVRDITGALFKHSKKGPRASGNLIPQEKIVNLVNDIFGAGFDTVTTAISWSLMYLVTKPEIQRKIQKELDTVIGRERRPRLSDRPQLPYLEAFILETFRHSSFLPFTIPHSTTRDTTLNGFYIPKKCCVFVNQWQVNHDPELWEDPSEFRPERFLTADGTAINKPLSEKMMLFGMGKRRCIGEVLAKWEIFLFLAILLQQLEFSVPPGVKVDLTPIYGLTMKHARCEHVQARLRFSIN
The experiment in a line: Inhibition of human cytochrome P450 1A2. Format: ADME.

Data set [5] addresses Prostaglandin G/H synthase 1 (Homo sapiens, UniProt P23219). The experiment in a line: Inhibition of human prostaglandin G/H synthase 1.
The next data set deals with Cytochrome P450 2D6 (Homo sapiens, UniProt P10635). The experiment in a line: Inhibition of human cytochrome P450 2D6. The class given is ADME.
For a further data set, the target named is Cytochrome P450 2C9 (Homo sapiens, UniProt P11712). Kind of data set: Inhibition of human cytochrome P450 2C9. Format: ADME.
Another data set concerns the target Cytochrome P450 3A4 (Homo sapiens, UniProt P08684). Kind of data set: Inhibition of human cytochrome P450 3A4. The class given is ADME.
Data set [6] deals with Mitogen-activated protein kinase 9 (Homo sapiens, UniProt P45984). The experiment in a line: Inhibit of human c-Jun N-terminal kinase 2.
The nature of data set [7]: Peak plasma concentration at 1 mg/kg peroral administration. The class given is ADME, organism-based. Also on record: dose 1 mg/kg, route oral. Particulars: rat, po. Summed up:
(§1)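 Pharmacokinetics were determined in rat. Cmax was measured after a 1 mg/kg oral dose. Oral bioavailability, terminal half-life and steady-state volume of distribution (Vss, L/kg) were reported.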

Data set [8] in a line: Volume of distribution in steady state was determined in rat. Format: ADME, organism-based. Particulars: in vivo, read-out: Vss. Summed up: as §1
Data set [9] in a line: Oral bioavailability. The class given is ADME, organism-based. Particulars: rat, in vivo. Summed up:
as §1

The test system of data set [10] is Rattus norvegicus. The experiment in a line: Dose required to inhibit bovine nasalseptum type II collagen induced arthritis in rats after administration on day 13. Format: functional. The settings on record: 312 h.
Data set [11] deals with Mast/stem cell growth factor receptor Kit (Homo sapiens) (UniProt P10721). The experiment in a line: Inhibition of human c-Kit kinase. The settings on record: concentration not given here.
Data set [12] concerns the target Proto-oncogene tyrosine-protein kinase Src (Homo sapiens) (UniProt P12931). Kind of data set: Inhibition of human c-Src at 10 uM.
Data set [13] has as its target Insulin-like growth factor 1 receptor (Homo sapiens) (UniProt P08069). The experiment in a line: Inhibition of human insulin-like growth factor I receptor at 10 uM.
The target of data set [14] is Fibroblast growth factor receptor (Homo sapiens) (UniProt P22607+P11362+P22455+P21802). Kind of data set: Inhibitory activity against human FGFR at 10 uM. The class given is protein assay.
Data set [15] concerns the target Cyclin-dependent kinase 1 (Homo sapiens) (UniProt P06493). Kind of data set: Inhibition of human cyclin-dependent kinase 1 at 10 uM.
For data set [16], the target named is T2, Epidermal growth factor receptor (Homo sapiens, UniProt P00533). The settings on record: 10 uM.
The target in data set [17] is RAF proto-oncogene serine/threonine-protein kinase (Homo sapiens) (UniProt P04049). The experiment in a line: Inhibition of human RAF proto-oncogene serine/threonine-protein kinase at 10 uM.
Data set [18] addresses T2, Epidermal growth factor receptor. The experiment in a line: (§2) Inhibition of human Epidermal growth factor receptor.
The target of data set [19] is Hepatocyte growth factor receptor (Homo sapiens, UniProt P08581). Kind of data set: Inhibit of human Met proto-oncogene tyrosine kinase.
Data set [20] concerns the target T2, Epidermal growth factor receptor. The description is as §2. This is another data set of the same source.

What is called Inhibition is how much of the control response was suppressed. The low end stands for a weak effect, the high end for a strong effect. Broadly, the IC50 is the concentration that gives 50% inhibition. In general, ED50 refers to the dose that gives a 50% effect, or the effect in half of the subjects. In general, Cmax refers to the peak of the concentration-time curve. A word on the bioavailability: it is the share of a dose that reaches the circulation, judged against a reference dose that is usually intravenous. As usually defined, the inhibition is the relative decrease from the control value, in per cent.

Mitogen-activated protein kinase 14, sequence (P47811 whole entry): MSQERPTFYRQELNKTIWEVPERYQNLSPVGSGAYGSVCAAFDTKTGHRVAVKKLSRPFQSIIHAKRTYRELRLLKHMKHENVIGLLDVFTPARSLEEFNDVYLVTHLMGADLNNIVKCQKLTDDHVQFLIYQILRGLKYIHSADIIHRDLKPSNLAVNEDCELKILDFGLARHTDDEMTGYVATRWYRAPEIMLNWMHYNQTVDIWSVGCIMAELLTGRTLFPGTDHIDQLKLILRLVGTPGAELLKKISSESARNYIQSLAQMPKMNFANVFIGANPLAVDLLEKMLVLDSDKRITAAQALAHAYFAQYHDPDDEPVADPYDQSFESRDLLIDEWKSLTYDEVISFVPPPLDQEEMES
T2 sequence (P00533 whole entry): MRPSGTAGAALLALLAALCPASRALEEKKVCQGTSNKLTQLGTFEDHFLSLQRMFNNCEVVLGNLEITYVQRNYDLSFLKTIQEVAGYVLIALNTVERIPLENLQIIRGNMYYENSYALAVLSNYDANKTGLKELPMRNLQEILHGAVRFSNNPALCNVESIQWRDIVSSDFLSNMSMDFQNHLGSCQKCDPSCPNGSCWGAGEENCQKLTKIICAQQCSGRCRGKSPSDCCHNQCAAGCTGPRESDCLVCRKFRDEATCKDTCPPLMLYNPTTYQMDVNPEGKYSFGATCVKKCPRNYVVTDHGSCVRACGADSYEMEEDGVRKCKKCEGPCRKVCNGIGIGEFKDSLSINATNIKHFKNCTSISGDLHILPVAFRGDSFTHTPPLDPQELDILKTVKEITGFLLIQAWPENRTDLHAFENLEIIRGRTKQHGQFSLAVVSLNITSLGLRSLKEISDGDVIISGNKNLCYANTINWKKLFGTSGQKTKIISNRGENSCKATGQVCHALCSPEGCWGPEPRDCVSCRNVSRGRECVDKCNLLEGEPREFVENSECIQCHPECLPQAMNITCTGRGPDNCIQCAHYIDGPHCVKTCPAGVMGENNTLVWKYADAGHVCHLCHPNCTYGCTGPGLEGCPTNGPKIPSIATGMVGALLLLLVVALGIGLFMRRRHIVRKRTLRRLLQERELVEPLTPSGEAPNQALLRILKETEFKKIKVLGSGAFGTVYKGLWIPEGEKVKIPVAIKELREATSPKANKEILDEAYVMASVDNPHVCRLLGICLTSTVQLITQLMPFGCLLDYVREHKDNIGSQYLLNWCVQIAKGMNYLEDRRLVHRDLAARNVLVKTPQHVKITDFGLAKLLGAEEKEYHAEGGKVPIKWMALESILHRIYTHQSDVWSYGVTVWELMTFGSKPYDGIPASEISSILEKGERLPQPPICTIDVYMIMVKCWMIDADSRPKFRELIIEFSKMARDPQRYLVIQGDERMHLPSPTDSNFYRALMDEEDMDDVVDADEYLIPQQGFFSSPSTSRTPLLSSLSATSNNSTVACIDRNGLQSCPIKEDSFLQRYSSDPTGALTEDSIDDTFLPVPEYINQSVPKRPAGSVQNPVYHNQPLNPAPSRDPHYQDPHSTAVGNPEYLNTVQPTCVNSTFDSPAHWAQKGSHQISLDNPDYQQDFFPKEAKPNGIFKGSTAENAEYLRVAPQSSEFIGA
Cytochrome P450 2D6, sequence (P10635 whole entry): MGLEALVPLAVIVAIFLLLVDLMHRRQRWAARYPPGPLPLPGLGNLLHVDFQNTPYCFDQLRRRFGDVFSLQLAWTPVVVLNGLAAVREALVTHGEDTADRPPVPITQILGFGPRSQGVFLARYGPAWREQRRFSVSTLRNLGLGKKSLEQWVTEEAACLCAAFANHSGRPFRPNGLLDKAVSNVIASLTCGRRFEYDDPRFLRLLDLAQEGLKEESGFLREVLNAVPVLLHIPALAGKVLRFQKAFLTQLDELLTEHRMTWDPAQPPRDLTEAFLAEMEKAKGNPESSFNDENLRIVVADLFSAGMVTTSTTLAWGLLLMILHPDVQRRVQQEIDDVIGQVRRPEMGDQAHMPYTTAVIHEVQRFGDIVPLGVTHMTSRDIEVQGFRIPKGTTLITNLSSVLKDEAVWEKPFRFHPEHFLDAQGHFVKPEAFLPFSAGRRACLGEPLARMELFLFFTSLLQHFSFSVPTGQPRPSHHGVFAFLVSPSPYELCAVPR
Insulin-like growth factor 1 receptor (Homo sapiens), sequence (P08069 31-736 limits assumed): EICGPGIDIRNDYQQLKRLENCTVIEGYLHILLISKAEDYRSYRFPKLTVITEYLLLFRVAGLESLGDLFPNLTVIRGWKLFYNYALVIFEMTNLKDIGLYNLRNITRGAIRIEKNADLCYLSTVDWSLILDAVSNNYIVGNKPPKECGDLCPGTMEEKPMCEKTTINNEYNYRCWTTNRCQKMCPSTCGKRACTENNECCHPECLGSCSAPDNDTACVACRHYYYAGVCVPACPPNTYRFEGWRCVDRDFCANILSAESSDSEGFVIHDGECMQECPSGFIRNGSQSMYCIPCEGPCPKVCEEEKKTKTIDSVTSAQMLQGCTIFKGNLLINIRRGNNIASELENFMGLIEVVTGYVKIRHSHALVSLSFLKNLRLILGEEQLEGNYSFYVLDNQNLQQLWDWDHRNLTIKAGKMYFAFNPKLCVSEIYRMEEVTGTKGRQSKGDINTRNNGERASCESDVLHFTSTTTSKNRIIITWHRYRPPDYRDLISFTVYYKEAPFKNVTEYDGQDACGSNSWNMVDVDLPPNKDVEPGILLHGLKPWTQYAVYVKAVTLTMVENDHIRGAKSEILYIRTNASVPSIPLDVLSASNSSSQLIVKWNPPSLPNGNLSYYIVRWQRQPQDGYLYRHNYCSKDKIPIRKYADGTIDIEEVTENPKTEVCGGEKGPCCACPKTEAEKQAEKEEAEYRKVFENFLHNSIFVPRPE
Insulin-like growth factor 1 receptor (Homo sapiens), sequence (P08069 741-1367 limits assumed): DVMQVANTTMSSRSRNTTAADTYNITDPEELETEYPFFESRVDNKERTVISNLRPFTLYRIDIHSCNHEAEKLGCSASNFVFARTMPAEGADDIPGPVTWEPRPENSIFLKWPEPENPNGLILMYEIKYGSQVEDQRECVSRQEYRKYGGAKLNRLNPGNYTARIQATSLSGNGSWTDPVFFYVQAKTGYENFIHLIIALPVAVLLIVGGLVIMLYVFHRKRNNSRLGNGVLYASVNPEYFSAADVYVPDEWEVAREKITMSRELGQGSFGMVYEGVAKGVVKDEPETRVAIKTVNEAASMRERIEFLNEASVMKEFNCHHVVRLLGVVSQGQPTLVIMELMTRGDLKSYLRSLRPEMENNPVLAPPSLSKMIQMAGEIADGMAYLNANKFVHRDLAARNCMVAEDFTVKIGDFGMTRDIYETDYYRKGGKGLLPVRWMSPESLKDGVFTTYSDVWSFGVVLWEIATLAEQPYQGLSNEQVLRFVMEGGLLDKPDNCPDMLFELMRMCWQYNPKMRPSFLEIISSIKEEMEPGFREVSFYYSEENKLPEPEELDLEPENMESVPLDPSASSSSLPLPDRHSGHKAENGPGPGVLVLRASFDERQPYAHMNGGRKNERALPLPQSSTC
Mitogen-activated protein kinase 9, sequence (P45984 whole entry): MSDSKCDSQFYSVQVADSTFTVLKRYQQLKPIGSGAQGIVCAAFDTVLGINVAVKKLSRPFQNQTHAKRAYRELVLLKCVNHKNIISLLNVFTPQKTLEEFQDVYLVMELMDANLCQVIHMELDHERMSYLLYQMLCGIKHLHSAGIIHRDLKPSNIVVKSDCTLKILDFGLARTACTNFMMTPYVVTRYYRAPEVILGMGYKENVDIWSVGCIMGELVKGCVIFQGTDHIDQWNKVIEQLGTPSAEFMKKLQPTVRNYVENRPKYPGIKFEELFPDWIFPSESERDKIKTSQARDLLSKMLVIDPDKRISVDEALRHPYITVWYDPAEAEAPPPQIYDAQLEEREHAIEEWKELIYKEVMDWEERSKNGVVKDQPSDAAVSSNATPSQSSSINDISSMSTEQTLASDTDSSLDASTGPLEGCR
Cytochrome P450 3A4, sequence (P08684 whole entry): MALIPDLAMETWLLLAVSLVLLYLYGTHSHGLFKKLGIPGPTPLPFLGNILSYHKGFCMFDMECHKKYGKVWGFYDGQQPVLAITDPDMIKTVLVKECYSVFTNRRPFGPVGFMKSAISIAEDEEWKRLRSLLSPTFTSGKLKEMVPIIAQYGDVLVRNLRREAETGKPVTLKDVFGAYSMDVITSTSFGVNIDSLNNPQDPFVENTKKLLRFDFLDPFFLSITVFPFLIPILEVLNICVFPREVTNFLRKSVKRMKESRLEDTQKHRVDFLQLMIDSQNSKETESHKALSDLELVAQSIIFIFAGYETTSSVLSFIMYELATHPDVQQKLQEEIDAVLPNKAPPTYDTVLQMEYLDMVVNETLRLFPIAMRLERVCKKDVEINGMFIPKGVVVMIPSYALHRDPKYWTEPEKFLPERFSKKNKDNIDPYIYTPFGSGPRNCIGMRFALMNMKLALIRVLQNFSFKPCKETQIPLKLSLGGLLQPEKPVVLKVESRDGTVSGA
Prostaglandin G/H synthase 1, sequence (P23219 whole entry): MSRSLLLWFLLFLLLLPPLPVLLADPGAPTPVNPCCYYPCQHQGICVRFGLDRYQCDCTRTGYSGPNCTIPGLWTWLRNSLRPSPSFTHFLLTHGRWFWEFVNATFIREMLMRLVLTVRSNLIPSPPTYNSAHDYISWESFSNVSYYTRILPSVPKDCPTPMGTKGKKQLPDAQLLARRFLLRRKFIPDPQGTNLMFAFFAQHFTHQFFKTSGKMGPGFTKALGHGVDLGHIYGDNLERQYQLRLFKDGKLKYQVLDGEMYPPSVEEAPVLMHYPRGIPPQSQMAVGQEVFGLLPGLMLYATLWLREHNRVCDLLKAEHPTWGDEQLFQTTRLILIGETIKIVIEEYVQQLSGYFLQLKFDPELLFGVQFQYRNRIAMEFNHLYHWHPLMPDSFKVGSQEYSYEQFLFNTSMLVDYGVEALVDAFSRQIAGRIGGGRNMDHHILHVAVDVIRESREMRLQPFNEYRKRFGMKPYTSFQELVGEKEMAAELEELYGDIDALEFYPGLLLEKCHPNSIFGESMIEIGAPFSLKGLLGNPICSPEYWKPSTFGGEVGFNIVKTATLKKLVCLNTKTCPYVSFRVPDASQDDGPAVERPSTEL

In the data set with Mus musculus [1], `O=C(c1ccc(Nc2ccc(F)cc2F)cc1)c1ccccc1Cl` came in with an Inhibition of 6%. Further, in data set [2], the IC50 was 11 µM.

`COc1ccc(/C=C/C2(O)CCN(C)CC2)cc1C(=O)c1ccc(Nc2ccc(F)cc2F)cc1` showed an Inhibition in the data set with Mus musculus [1] of 68%. The molecule also gave a half-inhibitory concentration (IC50) in [2] of 1 µM. Further, the Swelling in the data set with Rattus norvegicus [3] was 47%.

As for `CC(C)(N)CCc1ccc(Cl)c(C(=O)c2ccc(Nc3ccc(F)cc3F)nc2)c1`, in data set [2], the midpoint of inhibition, the IC50, lay at 160 µM.

`COc1ccc(CCC(C)(C)N)cc1C(=O)c1ccc(Nc2ccc(F)cc2F)cc1`: the Inhibition in the data set with Mus musculus [1] was found to be 0%. Moreover, the midpoint of inhibition in data set [2], the IC50, lay at 113 µM.

For the molecule `O=C(c1ccc(Nc2ccc(F)cc2F)nc1)c1cc(Br)ccc1Cl`, the IC50 in [2] stood at 300 µM.

In the data set on Mus musculus [1], `CC(C)(N)C#Cc1ccc(Cl)c(C(=O)c2ccc(Nc3ccc(F)cc3F)nc2)c1` showed an Inhibition of 50%. Moreover, the IC50 in [2] amounted to 19 µM. Moreover, the Swelling in the data set on Rattus norvegicus [3] is on record as 36%.

Molecule `COc1ccc(C#CC(C)(C)O)cc1C(=O)c1ccc(Nc2ccc(F)cc2F)nc1` displayed a 50% effective dose (ED50) in the data set with Mus musculus [4] of 23 mg/kg. The molecule also yielded an Inhibition with Mus musculus [1] of 88%. The molecule further came in with an IC50 in data set [2] of 54 µM. Also, the Swelling with Rattus norvegicus [3] is 23%.

In the data set on Mus musculus [1], `COc1ccccc1C(=O)c1ccc(Nc2ccc(F)cc2F)cc1` registered an Inhibition of 0%. Further, half-maximal inhibition in data set [2] (IC50) was put at 38 µM.

In the data set with Mus musculus [1], `Cc1nc2cc(C(=O)c3ccc(Nc4ccc(F)cc4F)nc3)c(Cl)cc2[nH]1` came in with an Inhibition of 91%. In [2], this molecule gave a half-inhibitory concentration (IC50) of 8 µM. Moreover, in the data set on Rattus norvegicus [3], the Swelling amounted to 40%.

The molecule `COc1ccc(C#CC(C)(C)N)cc1C(=O)c1ccc(Nc2ccc(F)cc2F)nc1` came in with an Inhibition with Mus musculus [1] of 91%. Besides, 8 µM corresponded to half-maximal inhibition in [2] (IC50). The molecule also came in with a Swelling in the data set with Rattus norvegicus [3] of 52%.

For `COc1cc2nc(C)[nH]c2cc1C(=O)c1ccc(Nc2ccc(F)cc2F)cc1`, the concentration for half-maximal inhibition (IC50) is above 2 µM on Cytochrome P450 1A2; above 80 µM in data set [5]; above 2 µM on Cytochrome P450 2D6; above 2 µM at Cytochrome P450 2C9; above 2 µM against Cytochrome P450 3A4; 5 µM in [2]. For the same molecule, the half-inhibitory concentration (IC50) in [6] is above 10 µM.

On to `Cc1nc2cc(C(=O)c3ccc(Nc4ccc(F)cc4F)cc3)c(Cl)cc2[nH]1`, for which the Inhibition with Mus musculus [1] is recorded as 93%. For the same molecule, the concentration for half-maximal inhibition (IC50) in [2] came out at 0.7 µM. In the data set on Rattus norvegicus [3], this molecule yielded a Swelling of 46%.

As for `COc1ccc(CCC2(O)CCN(C)CC2)cc1C(=O)c1ccc(Nc2ccc(F)cc2F)cc1`, in the data set on Mus musculus [1], the Inhibition was determined as 0%. Besides, the IC50 in data set [2] was determined as 51 µM.

For `COc1cc2[nH]c(C)nc2cc1C(=O)c1ccc(Nc2ccc(F)cc2F)nc1`, the peak level in data set [7] (Cmax) was 607 nM. The Vd in data set [8] was found to be 1.1 L/kg. This molecule had a bioavailability in data set [9] of 54%. In addition, the Inhibition with Mus musculus [1] was 57%. The molecule further registered a 50% effective dose (ED50) with Rattus norvegicus [10] of 8.6 mg/kg. The 50% inhibitory concentration (IC50) in [2] worked out at 21 µM. The molecule also displayed a Swelling with Rattus norvegicus [3] of 70%.

In the case of `COc1cc2[nH]c(C)nc2cc1C(=O)c1ccc(Nc2ccc(F)cc2F)cc1`, the inhibition was 0% in data set [11]; 0% in [12]; 0% in data set [13]; 0% in data set [14]; 0% in data set [15]; -10% in data set [16]. Further, in the data set with Mus musculus [1], the Inhibition is given as 90%. The molecule also showed a Swelling in the data set with Rattus norvegicus [3] of 50%.

As for `COc1ccc(CCC(C)(C)O)cc1C(=O)c1ccc(Nc2ccc(F)cc2F)nc1`, in data set [2], the IC50 was 479 µM.

`CC(C)(N)C#Cc1ccc(Cl)c(C(=O)c2ccc(Nc3ccc(F)cc3F)cc2)c1` had an Inhibition with Mus musculus [1] of 85%. The same molecule displayed a half-inhibitory concentration (IC50) in data set [2] of 6 µM.

In the case of `COc1ccc(C#CC(C)(C)N)cc1C(=O)c1ccc(Nc2ccc(F)cc2F)cc1`, the results for the inhibition in [17], in [12] and in [13] were 0%, -10% and 0%, respectively. This molecule also registered a Cmax in data set [7] of 59 nM. Further, the IC50 on Cytochrome P450 1A2 is above 2 µM; in data set [5], above 80 µM; in [18] it was 8.8 µM; in data set [19], 1.5 µM; in data set [20], 4.4 µM; against Cytochrome P450 2D6, above 2 µM. The half-inhibitory concentration (IC50) at Cytochrome P450 2C9 was above 2 µM; at Cytochrome P450 3A4, above 2 µM; in data set [2] it was 14 µM; in data set [6] it was above 10 µM. Moreover, the Vd in data set [8] stood at 9 L/kg. The same molecule returned a bioavailability in data set [9] of 46%. The Inhibition in the data set on Mus musculus [1] is listed as 95%. Further, in the data set with Rattus norvegicus [3], the Swelling was determined as 51%.

Turning to `O=C(c1ccc(Nc2ccc(F)cc2F)nc1)c1ccccc1Cl`, in data set [2], the half-maximal inhibitory concentration (IC50) turned out to be 101 µM.

The record behind these values is ChEMBL document CHEMBL1147484, “SAR of benzoylpyridines and benzophenones as p38alpha MAP kinase inhibitors with oral activity” (Bioorg Med Chem Lett, 2004).
